Data on 32 molecules can be found in ChEMBL document CHEMBL1128547, “Selective inhibitors of Candida albicans dihydrofolate reductase: activity and selectivity of 5-(arylthio)-2,4-diaminoquinazolines” (J Med Chem, 1995).

Converted amounts (≈) assume the structure as drawn. A value given as a limit tells only on which side of the number the result lay.

Usually MIC stands for the lowest concentration that inhibits growth of the organism. Low values mean inhibition by little substance, high ones a need for much substance.

Assay [1] concerns Candida albicans. Nature of the assay: Minimum inhibitory concentration required to inhibit Candida albicans (in vitro). Type of assay: functional. The procedure, abridged:
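Broth dilution in defined medium (NH4Cl, K2HPO4, MgSO4, sodium citrate, PIPES, biotin, glucose; pH 7.1), strain P712 from frozen log-phase stocks. Inoculum 4500 CFU per 3 mL tube, final drug 50–0.01 μg/mL, or microtiter wells (0.05 mL) with 4-fold dilutions. 28 °C, 160 rpm, 20–24 h.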

The test system of assay [2] is Candida albicans. The assay can be described thus: Ratio of I50 evaluated for inhibition of DHFR in humans to Candida albicans. Put shortly:
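Selectivity index is the human DHFR I50 divided by the C. albicans DHFR I50. The C. albicans enzyme (E. coli-expressed, 0.2 nM) was run in 0.1 M imidazole chloride, pH 6.4. Recombinant human enzyme (2 nM) was run in 50 mM Sorenson's phosphate, pH 7.0. Enzyme, NADPH and inhibitor were preincubated 2 min before substrate was added. I50 came from linear regression of % inhibition of steady-state velocity vs log concentration.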

In assay [1], `Nc1nc(N)c2c(Sc3ccccc3Cl)cccc2n1` had an MIC of 1 µg/mL (≈ 3.3 µM). In addition, the Selectivity index in assay [2] is 2.

In assay [1], `CCOc1ccc2nc(N)nc(N)c2c1Sc1ccc(C(C)(C)C)cc1` showed an MIC of 1 µg/mL (≈ 2.71 µM).

For the molecule `COc1cc(Sc2cccc3nc(N)nc(N)c23)cc(OC)c1OC`, in assay [1], the MIC came out at 5 µg/mL (≈ 13.9 µM).

In the case of `COc1ccc(Sc2cccc3nc(N)nc(N)c23)cc1OC`, in assay [1], the MIC is > 50 µg/mL. For the same molecule, the Selectivity index in assay [2] stood at 79.

For `Nc1nc(N)c2c(Sc3ccc(O)cc3)cccc2n1`, in assay [1], the MIC is 10 µg/mL (≈ 35.2 µM). The Selectivity index in assay [2] was 5.

Take `Nc1nc(N)c2c(Sc3ccc(C4CCCCC4)cc3)cccc2n1`: inhibition of growth in assay [1] (MIC) required 1 µg/mL (≈ 2.85 µM). Besides, the Selectivity index in assay [2] was > 200.

With `CC(C)c1ccc(Sc2cccc3nc(N)nc(N)c23)cc1`, in assay [1], the MIC worked out at 0.25 µg/mL (≈ 0.805 µM).

Take `COc1cc(Cc2cnc(N)nc2N)cc(OC)c1OC` [TRIMETHOPRIM]: the MIC in assay [1] was > 50 µg/mL.

For `Nc1nc(N)c2c(Sc3ccc([N+](=O)[O-])cc3)cccc2n1`, the MIC in assay [1] worked out at 50 µg/mL (≈ 160 µM). The Selectivity index in assay [2] was 100.

Molecule `CCC(C)(C)c1ccc(Sc2cccc3nc(N)nc(N)c23)cc1` had an MIC in assay [1] of 10 µg/mL (≈ 29.5 µM). In addition, the Selectivity index in assay [2] was 10.

In the case of `CCc1nc(N)nc(N)c1-c1ccc(Cl)cc1` [PYRIMETHAMINE], the MIC in assay [1] is > 50 µg/mL.

Regarding `Nc1nc(N)c2c(Sc3ccc(F)cc3)cccc2n1`, inhibition of growth in assay [1] (MIC) required 0.25 µg/mL (≈ 0.873 µM). Besides, in assay [2], the Selectivity index was 40.

For `Nc1nc(N)c2c(Sc3ccc(C(F)(F)F)cc3)cccc2n1`, in assay [1], the MIC worked out at 25 µg/mL (≈ 74.3 µM). In assay [2], the Selectivity index came out at 5.

As for `Cc1ccc(Sc2cccc3nc(N)nc(N)c23)cc1`, in assay [1], the MIC turned out to be 0.25 µg/mL (≈ 0.885 µM).

With `COc1ccc(Sc2cccc3nc(N)nc(N)c23)cc1`, in assay [1], the MIC was 0.25 µg/mL (≈ 0.838 µM).

Turning to `CC(C)(C)c1ccc(Sc2c(C#N)ccc3nc(N)nc(N)c23)cc1`, the MIC in assay [1] was > 5 µg/mL.

`Nc1nc(N)c2c(Sc3ccc(Br)cc3)cccc2n1`: in assay [1], the MIC amounted to 0.25 µg/mL (≈ 0.72 µM). In assay [2], the Selectivity index was 100.

`CC(C)(C)c1ccc(Sc2cccc3nc(N)nc(N)c23)cc1`: in assay [1], the MIC worked out at 0.1 µg/mL (≈ 0.308 µM).

Turning to `CCCCCCc1ccc(Sc2cccc3nc(N)nc(N)c23)cc1`, 50 µg/mL (≈ 142 µM) was the least that counted as inhibitory in assay [1] (MIC).

Molecule `CC(C)(C)c1ccc(Sc2c(N)ccc3nc(N)nc(N)c23)cc1` gave an MIC in assay [1] of 5 µg/mL (≈ 14.7 µM).

As for `Nc1nc(N)c2c(Sc3cccc(Cl)c3)cccc2n1`, the MIC in assay [1] stood at 0.5 µg/mL (≈ 1.65 µM). In assay [2], the Selectivity index is 6.

On to `CC(C)COc1ccc2nc(N)nc(N)c2c1Sc1ccc(C(C)(C)C)cc1`, for which the MIC in assay [1] was 0.8 µg/mL (≈ 2.02 µM). Also, the Selectivity index in assay [2] came to 10.

On to `N#Cc1ccc(Sc2cccc3nc(N)nc(N)c23)cc1`, for which the MIC in assay [1] is > 50 µg/mL. Moreover, in assay [2], the Selectivity index worked out at 100.

On to `COc1ccccc1Sc1cccc2nc(N)nc(N)c12`, for which, in assay [1], the MIC was 10 µg/mL (≈ 33.5 µM). In assay [2], the Selectivity index was determined as 4.

Regarding `Nc1nc(N)c2c(Sc3ccc(Cl)cc3)cccc2n1`, in assay [1], the MIC is 0.5 µg/mL (≈ 1.65 µM).

Molecule `Nc1ccc(Sc2cccc3nc(N)nc(N)c23)cc1` returned an MIC in assay [1] of 2.5 µg/mL (≈ 8.82 µM). In addition, in assay [2], the Selectivity index was found to be 5.

For `Nc1nc(N)c2c(Sc3ccccc3)cccc2n1`, 0.05 µg/mL (≈ 0.186 µM) was the least that counted as inhibitory in assay [1] (MIC).

Take `Nc1nc(N)c2c(Sc3ccc(N4CCOCC4)cc3)cccc2n1`: the MIC in assay [1] was > 50 µg/mL.

`COc1cc(NCc2ccc3nc(N)nc(N)c3c2C)cc(OC)c1OC` [TRIMETREXATE]: the MIC in assay [1] was > 50 µg/mL.

Consider `COc1cccc(Sc2cccc3nc(N)nc(N)c23)c1`, for which, in assay [1], inhibition of growth (MIC) required 0.25 µg/mL (≈ 0.838 µM).

As to `CCN(CC)c1ccc(Sc2cccc3nc(N)nc(N)c23)cc1`, in assay [1], the MIC was 2.5 µg/mL (≈ 7.36 µM).

For the molecule `COc1ccc(OC)c(Cc2cnc3nc(N)nc(N)c3c2C)c1` [PIRITREXIM], in assay [1], the MIC is > 10 µg/mL.
